# Screening results (PubChem BioAssay)
# Shown are actives, neighbours in structure and some others; about 3.2% of the full set was active somewhere.
# LEDGF integ inh: blockers of LEDGF/p75-dependent integrase strand transfer – biochemical, TR-FRET, high throughput, primary screen; hit rate 0.64% among 370,000; inhibition, % at 3.7 µM; HIV-1 integrase (with human LEDGF/p75); AID 743269, 2014; TR-FRET IN-LEDGF/p75 DNA integration, Eu/Cy5;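 active = inhibition above the screen-wide mean plus 3 SD, cut at about 13% in these data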;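 also: signal is the Cy5 over europium emission ratio at 671 and 618 nm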
# rCAG binder: binders of r(CAG) RNA repeats, primary screen, biochemical, fluorescence; r(CAG) RNA repeat, TO-PRO-1 dye displacement fluorescence; AID 651821, 2012; inhibition, % at 3 µM; hit rate 1.3% among 370,000;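 active = inhibition above the plate cutoff, the mean of all test compounds on that plate plus 3 SD, cut at about 35% in these data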;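 also: higher means more dye released from RNA so lower well fluorescence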
# DAGLB inh: DAGLB lipase inhibitors, primary screen, biochemical, fluorescence, HTS | HEK293T DAGLB membrane lysate, EnzChek fluorogenic substrate | inhibition, % at 5.17 µM | hit rate 0.059% among 340,000; in the data active = inhibition above about 34%
# Target sequence (Q8NCG7 whole entry, looked up): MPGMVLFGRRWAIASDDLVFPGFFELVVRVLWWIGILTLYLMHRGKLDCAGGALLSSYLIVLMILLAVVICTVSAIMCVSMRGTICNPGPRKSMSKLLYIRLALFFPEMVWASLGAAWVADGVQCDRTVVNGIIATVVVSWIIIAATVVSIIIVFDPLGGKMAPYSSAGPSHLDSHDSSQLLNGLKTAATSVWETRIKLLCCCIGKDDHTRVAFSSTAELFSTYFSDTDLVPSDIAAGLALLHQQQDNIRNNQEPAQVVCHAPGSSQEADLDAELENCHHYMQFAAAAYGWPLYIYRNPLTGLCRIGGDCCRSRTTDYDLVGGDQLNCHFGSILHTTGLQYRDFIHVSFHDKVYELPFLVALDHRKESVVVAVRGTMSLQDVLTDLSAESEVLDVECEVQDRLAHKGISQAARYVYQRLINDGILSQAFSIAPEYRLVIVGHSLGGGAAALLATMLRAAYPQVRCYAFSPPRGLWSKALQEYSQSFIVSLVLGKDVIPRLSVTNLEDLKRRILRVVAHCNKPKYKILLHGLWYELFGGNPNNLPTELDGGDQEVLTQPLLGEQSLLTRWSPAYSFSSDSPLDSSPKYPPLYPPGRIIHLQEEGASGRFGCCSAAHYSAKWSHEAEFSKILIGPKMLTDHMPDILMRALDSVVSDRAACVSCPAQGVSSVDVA
# HTRA1 inhibitor: HTRA1 serine protease inhibitors, primary screen, biochemical, fluorescence polarization, HTS; Q92743; recombinant HTRA1, FP-rhodamine activity-based probe; inhibition, % at 5.96 µM; hit rate 0.5% among 340,000; in the data active = inhibition above about 36%
# PRMT1 inh: PRMT1 methyltransferase inhibitors, primary screen, biochemical, fluorescence polarization. Protein arginine N-methyltransferase 1 (Homo sapiens), Q99873. recombinant PRMT1, activity-based probe fluorescence polarization. inhibition, % at 2.79 µM. hit rate 1.3% among 370,000. AID 652257, 2013;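 active = inhibition above about 21% made by adding two undisclosed values, limit read from the data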
# ABHD4 inh: ABHD4 inhibitors, primary screen, biochemical, fluorescence polarization, mouse. (Lyso)-N-acylphosphatidylethanolamine lipase (Mus musculus), Q8VD66. purified mABHD4, FP-Rh probe fluorescence polarization. AID 720543, 2013. hit rate 0.54% among 370,000. inhibition, % at 8.92 µM;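 active = inhibition exceeding the mean over every tested compound plus 3 SD, cut at about 30% in these data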
#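 Test system: mABHD4 protein; Read-out basis: % inhibition; Incubation: 45 min + 60 min at 25 °C; Repeats: single replicate; Technique: fluorescence polarization with parallel and perpendicular emission, 525/598 nm; Compound: 8.92 µM, single dose; Benchmarks: full inhibition S159A mutant plus DMSO, zero as sample-well median.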
# rCAG binder conf: small molecules binding CAG repeat RNA – biochemical, fluorescence, confirmation | r(CAG) RNA repeat, TO-PRO-1 dye displacement fluorescence | hit rate 70% among 4,300 | shares compounds with rCAG binder | AID 652065, 2013 | inhibition, % at 3 µM;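 active = inhibition above a per-plate cutoff, the mean inhibition of sample wells plus 3 SD, cut at about 35% in these data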;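 also: loss of TO-PRO-1 fluorescence as compound displaces dye from 1x1 AA loop RNA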
# dCAG dye counter: displacement of TO-PRO-1 from CAG DNA duplex, counter-screen for rCAG RNA repeat binder project, biochemical, fluorescence, TO-PRO-1 dye, d(CAG) DNA oligo. shares compounds with rCAG binder. inhibition, % at 3 µM. hit rate 94% among 4,300. AID 652068, 2013. d(CAG) DNA oligo TO-PRO-1 dye displacement;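 active = inhibition above its plate's cutoff, the mean test-well inhibition plus 3 SD, cut at about 4.8% in these data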;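 also: hits displace the dye from DNA and so lower well fluorescence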
# Numbers stand for hits; 0 = inactive; - = no result given.
SMILES,LEDGF integ inh,rCAG binder,DAGLB inh,HTRA1 inhibitor,PRMT1 inh,ABHD4 inh,rCAG binder conf,dCAG dye counter
CC1CCN(c2ccc(C(=O)O)cc2NS(=O)(=O)c2cccc3cccnc23)CC1,0,36,-,-,0,0,0,7.2
COc1ccc(O)c(C(=O)c2cc(SCC(=O)O)c3nc4sc5c(c4c(=O)n3c2)CCCC5)c1,0,42,0,0,0,0,89,63
O=C(O)Cn1cc(/C=C2/SC(=O)N(CC(=O)N3CCCCCC3)C2=O)c2ccccc21,0,40,-,-,0,0,37,10
CC(C)(C)c1cc(N)n(-c2ccc(C(=O)O)cc2)n1,0,0,0,0,0,0,-,-
CCC(=O)Nc1sc2c(c1C(N)=O)CCC2,0,0,0,0,0,0,-,-
O=C(Nc1ccc(F)cc1)C1CCN(S(=O)(=O)c2ccc3[nH]c(=O)oc3c2)CC1,0,0,0,0,0,0,-,-
CCCC(=O)N1CCC1(C)C(=O)NS(=O)(=O)c1cc(C)ccc1F (stereo unspecified),0,0,-,-,0,0,-,-
O=C(Nc1cccc(S(=O)(=O)N2CCCCC2)c1)c1ccc([N+](=O)[O-])o1,0,0,0,0,0,0,-,-
Cc1cc(C)cc(C(=O)NCC(=O)OCC(=O)N(C)C2CCS(=O)(=O)C2)c1 (stereo unspecified),0,0,0,0,0,0,-,-
O=C(CSC1=NS(=O)(=O)c2cc(Cl)ccc2N1)Nc1ccccc1F,0,59,0,0,0,0,0,6.8
Cc1cc(C)c(C(=O)NCC2CCCO2)c(C)c1C(=O)NCC1CCCO1 (stereo unspecified),0,0,0,0,0,0,-,-
CC(C)Oc1ccc(C(=O)O)c(C(=O)O)c1,0,0,0,0,0,0,-,-
CCOC(=O)c1c(NC(=O)CCC(=O)O)sc2c1CCCCC2,0,0,0,0,0,0,-,-
CN(c1ccccc1)c1nc(N)c([N+](=O)[O-])c(Nc2cccc(F)c2)n1,0,0,0,0,0,0,-,-
CC(C)Oc1ccc(C(CCN)C2CCCCC2)cc1 (stereo unspecified),0,0,0,0,0,0,-,-
COC(=O)c1scc(S(=O)(=O)C(C)C)c1N/N=C(\C#N)C(=O)c1ccc(Cl)cc1,0,51,0,0,0,0,61,23
Oc1c(Br)cc(Br)c(/C=N/n2c(-c3ccccc3)n[nH]c2=S)c1Br,0,59,0,0,23,0,43,14
CCc1nc(SCC(=O)Nc2ccccc2)c2c(=O)n(C)c(=O)n(C)c2n1,0,0,0,0,0,0,-,-
Cc1cccc(OCC(=O)N/N=C/c2sc(=O)n(Cc3cccc(C(=O)O)c3)c2Cl)c1,0,35,0,0,0,0,37,10
Clc1cccc(Cc2c(-c3ccccc3)nc3ccc(Cl)cn23)c1,0,36,-,-,0,0,0,5.5
O=C1NN(c2ccccc2)C(=O)/C1=C\c1ccccc1,0,0,0,0,0,0,-,-
CCCCC(=O)Nc1cccc(NC(=S)NC(=O)C(C)C)c1,0,0,0,0,0,0,-,-
O=C(NNC(=O)c1cc2ccccc2cc1O)c1cccs1,0,0,0,0,0,0,-,-
O=C(O)c1ccc(NC(=O)c2cn(-c3ccccc3)nc2-c2ccccc2)cc1,0,0,0,0,0,0,-,-
CC1Cc2cc(/C=C3/SC(=S)NC3=O)ccc2O1 (stereo unspecified),0,37,0,0,0,0,0,5.9
N#C/C(=C\c1ccc(-c2ccc(F)cc2)o1)C(=O)Nc1nc(-c2cccs2)cs1,0,36,0,0,0,0,0,11
O=C(NCCCN1CCCC1=O)c1ccc2c(c1)OCO2,0,0,0,0,0,0,-,-
